Test results as given in PMC3873039 (Anti-Cancer Agents in Medicinal Chemistry, 2013).

Experiments:
[1] = system: CCRF-CEM; experiment: NucView caspase 3 activity assay by flow cytometry; type: cell-based, human; settings: 24 h; for EC50: Homo sapiens, read-out: AP50 (50% induction of apoptosis), Caspase 3 activity assay (C3); for The lowest dose of polyphenols at which there was a significant induction of apoptosis compared to the vehicle control: caspase 3 activity, p<0.05
Method in brief: (§1)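 Seeded at 0.5 x 10⁶ cells/well and treated 24 h, with series of 0–50 or 0–250 µM depending on compound. Normalized to vehicle (0% apoptosis). Mean ± STD, three independent experiments in triplicate. One-way ANOVA/Tukey, p<0.05. AP50 = concentration giving 50% apoptotic cells.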

[2] = system: U937; experiment: NucView caspase 3 activity assay by flow cytometry; type: cell-based, human; settings: for EC50: Homo sapiens, U-937, 24 h, read-out: AP50 (50% induction of apoptosis), Caspase 3 activity assay (C3); for The lowest dose of polyphenols at which there was a significant induction of apoptosis compared to the vehicle control: U937, caspase 3 activity, 24 h, p<0.05
Method in brief: as §1

[3] = system: K562; experiment: NucView caspase 3 activity assay by flow cytometry; type: cell-based, human; settings: for EC50: Homo sapiens, K562, 24 h, read-out: AP50 (50% induction of apoptosis), Caspase 3 activity assay (C3); for The lowest dose of polyphenols at which there was a significant induction of apoptosis compared to the vehicle control: K562, caspase 3 activity, 24 h, p<0.05
Method in brief: as §1

[4] = system: non-tumor cells (CD34+); experiment: Hoechst 33342 nuclear morphological analysis of apoptosis; type: cell-based; settings: 24 h, read-out: AP50 (50% induction of apoptosis), Hoechst 33342 staining (Hoe)
Method in brief: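 CD34+ cells treated 24 h across the IC25–IC50 range, then pelleted (400 g, 4 °C) and fixed in 4% paraformaldehyde/PBS. Cytospins were air-dried and stained with 10 μg/ml Hoechst 33342 for 10 min in the dark, then viewed by fluorescence microscopy. 200 cells were scored per sample as % apoptotic nuclei (shrinkage, blebbing, chromatin condensation, apoptotic bodies). AP50 = concentration giving 50% apoptosis.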

[5] = system: non-tumor progenitor cells (CD34+); experiment: Cell cycle analysis, propidium iodide flow cytometry; type: cell-based; settings: 24 h, within the IC50 ranges used to treat the leukemic cell lines
[6] = system: JURKAT; experiment: NucView caspase 3 activity assay by flow cytometry; type: cell-based, human; settings: 24 h; for EC50: Homo sapiens, Jurkat, read-out: AP50 (50% induction of apoptosis), Caspase 3 activity assay (C3); for The lowest dose of polyphenols at which there was a significant induction of apoptosis compared to the vehicle control: JURKAT, caspase 3 activity, p<0.05
Method in brief: as §1

[7] = system: HL60; experiment: NucView caspase 3 activity assay by flow cytometry; type: cell-based, human; settings: for The lowest dose of polyphenols at which there was a significant induction of apoptosis compared to the vehicle control: HL60, caspase 3 activity, 24 h, p<0.05; for EC50: Homo sapiens, HL-60, 24 h, read-out: AP50 (50% induction of apoptosis), Caspase 3 activity assay (C3)
Method in brief: as §1

[8] = system: CCRF-CEM; experiment: Cell cycle analysis, propidium iodide flow cytometry; type: cell-based, human; settings: IC50 dose, 24 h, vehicle control G0/G1 = 41.9%
Method in brief: (§2)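 Seeded at 0.5 x 10^6 cells per well in 12-well plates and treated 24 h at the IC50 concentration of each test compound from CellTiter-Glo. Cells were pelleted (400 g, 5 min), PBS-washed and fixed in 80% ethanol overnight at -20 °C. Staining used 50 µg/mL PI plus RNase overnight at 4 °C.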

[9] = system: U937; experiment: as above; type: cell-based, human; settings: U937, IC50 dose, 24 h; vehicle control G0/G1 = 44.03%
Method in brief: as §2

[10] = system: THP-1; experiment: CellTiter-Glo luminescent cell viability assay; type: cell-based, human; settings: THP-1, 24 h, doses 0, 2, 10, 50, 250, 500 µM, p<0.05
Method in brief: (§3)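 Cells grown in RPMI 1640 with 10% FBS, 1.5 mM L-glutamine and penicillin/streptomycin at 37 °C, 5% CO2. Seeded at 2.5 x 10³ cells/well and exposed 24 h to ethanol-dissolved test compound (0, 2, 10, 50, 250, 500 µM) with 0.1% ethanol vehicle. ATP luminescence normalized to vehicle (100%). IC50 taken from linear regression. Lowest significant dose set by one-way ANOVA/Tukey, p<0.05. Triplicates, three independent experiments.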

[11] = system: THP-1; experiment: NucView caspase 3 activity assay by flow cytometry; type: cell-based, human; settings: for EC50: Homo sapiens, THP-1, 24 h, read-out: AP50 (50% induction of apoptosis), Caspase 3 activity assay (C3); for The lowest dose of polyphenols at which there was a significant induction of apoptosis compared to the vehicle control: THP-1, caspase 3 activity, 24 h, p<0.05
Method in brief: as §1

[12] = system: U937; experiment: CellTiter-Glo luminescent cell viability assay; type: cell-based, human; settings: U937, 24 h, doses 0, 2, 10, 50, 250, 500 µM, p<0.05
Method in brief: as §3

[13] = system: K562; experiment: Hoechst 33342 nuclear morphological analysis of apoptosis; type: cell-based; settings: Homo sapiens, K562, 24 h, read-out: AP50 (50% induction of apoptosis), Hoechst 33342 staining (Hoe)
Method in brief: (§4)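 Seeded at 0.5 x 10⁶ cells/well in 12-well plates and treated 24 h. Cells were pelleted (400 g, 5 min, 4 °C), washed in PBS, fixed in 4% paraformaldehyde, cytospun, air-dried, then stained with 10 μg/ml Hoechst 33342 for 10 min in the dark. Fluorescence microscopy: 200 cells counted, scored by condensed/intense nuclei, shrinkage, blebbing and apoptotic bodies. % apoptotic nuclei calculated. AP50 = concentration giving 50% apoptotic cells.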

[14] = system: MOLT-3; experiment: CellTiter-Glo luminescent cell viability assay; type: cell-based, human; settings: MOLT-3, 24 h, doses 0, 2, 10, 50, 250, 500 µM, p<0.05
Method in brief: as §3

[15] = system: THP-1; experiment: Hoechst 33342 nuclear morphological analysis of apoptosis; type: cell-based; settings: Homo sapiens, THP-1, 24 h, read-out: AP50 (50% induction of apoptosis), Hoechst 33342 staining (Hoe)
Method in brief: as §4

[16] = system: K562; experiment: Cell cycle analysis, propidium iodide flow cytometry; type: cell-based, human; settings: K562, IC50 dose, 24 h; for Percentage of cells in G2/M phase of cell cycle (significant accumulation): vehicle control G2/M = 13.6%
Method in brief: as §2

[17] = system: CCRF-CEM; experiment: CellTiter-Glo luminescent cell viability assay; type: cell-based, human; settings: 24 h, doses 0, 2, 10, 50, 250, 500 µM, p<0.05
Method in brief: as §3

[18] = system: non-tumor cells (CD34+); experiment: NucView caspase 3 activity assay by flow cytometry; type: cell-based; settings: 24 h; for EC50: read-out: AP50 (50% induction of apoptosis), Caspase 3 activity assay (C3); for The lowest dose of polyphenols at which there was a significant induction of apoptosis compared to the vehicle control: CD34+ non-tumour control cells, caspase 3 activity, p<0.05
[19] = system: non-tumor cord blood (CD34+) cells; experiment: CellTiter-Glo luminescent cell viability assay; type: cell-based; settings: 24 h; for IC50: read-out: IC50 (50% inhibition of cellular proliferation), CD34+ non-tumour control cells, 24 h treatment; for The lowest dose of polyphenols at which there was a significant inhibition of cell proliferation compared to the vehicle control: CD34+ non-tumour control cells, doses 0, 2, 10, 50, 250, 500 µM, p<0.05
Method in brief: as §3

[20] = system: HL60; experiment: Hoechst 33342 nuclear morphological analysis of apoptosis; type: cell-based; settings: Homo sapiens, HL-60, 24 h, read-out: AP50 (50% induction of apoptosis), Hoechst 33342 staining (Hoe)
Method in brief: as §4

[21] = system: HL60; experiment: CellTiter-Glo luminescent cell viability assay; type: cell-based, human; settings: HL60, 24 h, doses 0, 2, 10, 50, 250, 500 µM, p<0.05
Method in brief: as §3

[22] = system: JURKAT; experiment: Cell cycle analysis, propidium iodide flow cytometry; type: cell-based, human; settings: IC50 dose, 24 h, p<0.05
Method in brief: as §2

SMILES	EC50 [1] [µM]	The lowest dose of polyphenols at which there was a significant induction of apoptosis compared to the vehicle control [1] [µM]	EC50 [2] [µM]	The lowest dose of polyphenols at which there was a significant induction of apoptosis compared to the vehicle control [2] [µM]	EC50 [3] [µM]	The lowest dose of polyphenols at which there was a significant induction of apoptosis compared to the vehicle control [3] [µM]	EC50 [4] [µM]	Cell cycle arrest in non-tumour control cells [5]	EC50 [6] [µM]	The lowest dose of polyphenols at which there was a significant induction of apoptosis compared to the vehicle control [6] [µM]	The lowest dose of polyphenols at which there was a significant induction of apoptosis compared to the vehicle control [7] [µM]	EC50 [7] [µM]	Percentage of cells in G0/G1 phase of cell cycle (significant accumulation) [8]	Percentage of cells in G0/G1 phase of cell cycle (significant accumulation) [9]	The lowest dose of polyphenols at which there was a significant inhibition of cell proliferation compared to the vehicle control [10] [µM]	EC50 [11] [µM]	The lowest dose of polyphenols at which there was a significant induction of apoptosis compared to the vehicle control [11] [µM]	The lowest dose of polyphenols at which there was a significant inhibition of cell proliferation compared to the vehicle control [12] [µM]	EC50 [13] [µM]	The lowest dose of polyphenols at which there was a significant inhibition of cell proliferation compared to the vehicle control [14] [µM]	also measured
C(=C\c1ccccc1)/c1ccccc1 [Trans-Stilbene, Trans-stilbene]	> 500	50	200	50	> 500	50	> 500	No Arrest ≤500µM	250	50	50	40	G0/G1 =49.1%	G0/G1 =62%	250	> 500	250	50	460	50	EC50 [15]: > 500 µM; Percentage of cells in G2/M phase of cell cycle (significant accumulation) [16]: G2/M =24.5%; The lowest dose of polyphenols at which there was a significant inhibition of cell proliferation compared to the vehicle control [17]: 50 µM; EC50 [18]: > 500 µM; The lowest dose of polyphenols at which there was a significant induction of apoptosis compared to the vehicle control [18]: 250 µM; IC50 [19]: 500 µM; The lowest dose of polyphenols at which there was a significant inhibition of cell proliferation compared to the vehicle control [19]: 250 µM; EC50 [20]: 50 µM; The lowest dose of polyphenols at which there was a significant inhibition of cell proliferation compared to the vehicle control [21]: 50 µM; Phase of cell cycle accumulation [22]: S-phase
O=C1c2cccc(O)c2C(=O)c2c(O)cc(CO)cc21 [Aloe - Emodin, Aloe-emodin]	50	50	50	50	> 250	50	> 500	No Arrest <500µM	50	50	50	185	G0/G1 =49%	G0/G1 =53%	250	> 250	50	50	500	50	EC50 [15]: 283 µM; Percentage of cells in G2/M phase of cell cycle (significant accumulation) [16]: G2/M =20%; The lowest dose of polyphenols at which there was a significant inhibition of cell proliferation compared to the vehicle control [17]: 50 µM; EC50 [18]: > 250 µM; The lowest dose of polyphenols at which there was a significant induction of apoptosis compared to the vehicle control [18]: 250 µM; IC50 [19]: > 500 µM; The lowest dose of polyphenols at which there was a significant inhibition of cell proliferation compared to the vehicle control [19]: 500 µM; EC50 [20]: 190 µM; The lowest dose of polyphenols at which there was a significant inhibition of cell proliferation compared to the vehicle control [21]: 50 µM; Phase of cell cycle accumulation [22]: S-phase
O=c1cc(-c2ccccc2)oc2cc(O)cc(O)c12 [Chrysin]	250	50	150	50	> 250	250	> 500	No Arrest <250µM	40	50	50	175	G0/G1 =49.4%	G0/G1 =70%	250	> 250	250	50	> 500	50	EC50 [15]: > 500 µM; Percentage of cells in G0/G1 phase of cell cycle (significant accumulation) ([16]; vehicle control G0/G1 = 53.7%): G0/G1 =59%; The lowest dose of polyphenols at which there was a significant inhibition of cell proliferation compared to the vehicle control [17]: 50 µM; EC50 [18]: > 250 µM; The lowest dose of polyphenols at which there was a significant induction of apoptosis compared to the vehicle control [18]: 250 µM; IC50 [19]: > 500 µM; The lowest dose of polyphenols at which there was a significant inhibition of cell proliferation compared to the vehicle control [19]: 500 µM; EC50 [20]: 75 µM; The lowest dose of polyphenols at which there was a significant inhibition of cell proliferation compared to the vehicle control [21]: 50 µM; Phase of cell cycle accumulation [22]: G0/G1 phase
